The values below come from ChEMBL document CHEMBL3596093, “Synthesis and antimicrobial evaluation of 5-aryl-1,2,4-triazole-3-thione derivatives containing a rhodanine moiety” (2015).

Assay [1] deals with Staphylococcus aureus. Kind of assay: Antibacterial activity against Staphylococcus aureus RN4220 after 24 hrs by two-fold serial dilution method. It counts as functional. The note with it: RN4220, 24 h. In outline:
(§1)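 Broth microdilution MIC. Bacteria grown to mid-log phase in Mueller-Hinton broth, diluted 1000-fold, about 10^5 CFU/mL. Compounds from DMSO stocks, two-fold serial dilution from a final 64 µg/mL. Incubation at 37 °C for 24 h. Growth read as absorbance at 630 nm on a microplate reader. Run in triplicate.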

The test system of assay [2] is Staphylococcus aureus. The assay can be described thus: Antibacterial activity against Staphylococcus aureus KCTC 209 after 24 hrs by two-fold serial dilution method. It counts as functional. The following applies: KCTC 209, 24 h. In a few lines: (§2)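 Strains grown to mid-log phase in Mueller-Hinton broth, then diluted 1000-fold in the same broth to about 10^5 CFU/mL. Compounds were made up as DMSO stocks and two-fold serially diluted from a final top concentration of 64 µg/mL. Incubation was 37 °C for 24 h. Growth was read as absorbance at 630 nm on a microplate reader. MIC assays were run in triplicate.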

In assay [3] the test system is Staphylococcus aureus. The assay can be described thus: Antibacterial activity against Staphylococcus aureus KCTC 503 after 24 hrs by two-fold serial dilution method. Format: functional. The following applies: KCTC 503, 24 h. In a few lines: as §2
Assay [4] has as its system Streptococcus mutans. Kind of assay: Antibacterial activity against Streptococcus mutans 3065 after 24 hrs by two-fold serial dilution method. Format: functional. The note with it: Streptococcus mutans, 3065, 24 h. In a few lines: as §2
Assay [5] concerns Escherichia coli. The assay can be described thus: Antibacterial activity against Escherichia coli KCTC 1924 after 24 hrs by two-fold serial dilution method. It counts as functional. The following applies: KCTC 1924, 24 h. In a few lines:
as §2

In assay [6] the test system is Escherichia coli. The assay can be described thus: Antibacterial activity against Escherichia coli CCARM 1356 after 24 hrs by two-fold serial dilution method. The note with it: CCARM 1356, 24 h. Format: functional. In a few lines: as §2
The test system of assay [7] is Pseudomonas aeruginosa. Kind of assay: Antibacterial activity against Pseudomonas aeruginosa 2742 after 24 hrs by two-fold serial dilution method. It counts as functional. The following applies: Pseudomonas aeruginosa, 2742, 24 h. In a few lines: as §2
Assay [8] has as its system Pseudomonas aeruginosa. The assay can be described thus: Antibacterial activity against Pseudomonas aeruginosa 2004 after 24 hrs by two-fold serial dilution method. The note with it: Pseudomonas aeruginosa, 2004, 24 h. It counts as functional. In a few lines: as §2
Assay [9] has as its system Salmonella typhimurium. Kind of assay: Antibacterial activity against Salmonella typhimurium 2421 after 24 hrs by two-fold serial dilution method. Format: functional, Salmonella enterica subsp. enterica serovar Typhimurium. The following applies: Salmonella enterica, 2421, 24 h. In outline:
as §2

Assay [10] concerns Candida albicans. The assay can be described thus: Antifungal activity against Candida albicans 7535 after 24 hrs by two-fold serial dilution method. It counts as functional. The following applies: Candida albicans, 7535, 24 h.
The subject of assay [11] is Staphylococcus aureus. Kind of assay: Bactericidal activity against Staphylococcus aureus RN4220 after 24 hrs by agar plate method. It counts as functional. The note with it: RN4220, 24 h. In a few lines:
(§3)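 Samples of 5 µL from MIC wells with no visible growth were plated onto fresh Mueller-Hinton agar and incubated a further 24 h at 37 °C. MBC is the lowest concentration giving no visible colony growth on the agar. Assays were run in triplicate.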

The test system of assay [12] is Staphylococcus aureus. Kind of assay: Bactericidal activity against Staphylococcus aureus KCTC 503 after 24 hrs by agar plate method. It counts as functional. The following applies: KCTC 503, 24 h. In a few lines: (§4)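 5 µL from each well without visible growth plated on fresh Mueller-Hinton agar, then 37 °C for a further 24 h. MBC is the lowest concentration giving no visible colonies. Run in triplicate.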

Assay [13] deals with Escherichia coli. The assay can be described thus: Bactericidal activity against Escherichia coli KCTC 1924 after 24 hrs by agar plate method. It counts as functional. The note with it: KCTC 1924, 24 h. In a few lines:
as §3

Assay [14] has as its system Staphylococcus aureus. Kind of assay: Antibacterial activity against methicillin-resistant Staphylococcus aureus CCARM 3167 after 24 hrs by two-fold serial dilution method. Format: functional. The following applies: CCARM 3167, 24 h. In a few lines:
as §1

Assay [15] has as its system Staphylococcus aureus. The assay can be described thus: Antibacterial activity against methicillin-resistant Staphylococcus aureus CCARM 3506 after 24 hrs by two-fold serial dilution method. Format: functional. The following applies: CCARM 3506, 24 h. In a few lines: as §1
Assay [16] deals with Staphylococcus aureus. Kind of assay: Antibacterial activity against quinolone-resistant Staphylococcus aureus CCARM 3505 after 24 hrs by two-fold serial dilution method. Format: functional. The note with it: CCARM 3505, 24 h. In outline: as §1
The subject of assay [17] is Staphylococcus aureus. The assay can be described thus: Antibacterial activity against quinolone-resistant Staphylococcus aureus CCARM 3519 after 24 hrs by two-fold serial dilution method. Format: functional. The note with it: CCARM 3519, 24 h. In outline: as §1
Assay [18] deals with Staphylococcus aureus. The assay can be described thus: Bactericidal activity against methicillin-resistant Staphylococcus aureus CCARM 3167 after 24 hrs by agar plate method. It counts as functional. The note with it: CCARM 3167, 24 h. In outline:
as §4

Assay [19] has as its system Staphylococcus aureus. The assay can be described thus: Bactericidal activity against methicillin-resistant Staphylococcus aureus CCARM 3506 after 24 hrs by agar plate method. It counts as functional. The following applies: CCARM 3506, 24 h. In outline:
as §4

In assay [20] the test system is Staphylococcus aureus. The assay can be described thus: Bactericidal activity against quinolone-resistant Staphylococcus aureus CCARM 3505 after 24 hrs by agar plate method. The following applies: CCARM 3505, 24 h. Format: functional. In outline:
as §4

The subject of assay [21] is Staphylococcus aureus. The assay can be described thus: Bactericidal activity against quinolone-resistant Staphylococcus aureus CCARM 3519 after 24 hrs by agar plate method. Format: functional. The following applies: CCARM 3519, 24 h. In outline: as §4
The test system of assay [22] is Streptococcus mutans. Kind of assay: Bactericidal activity against Streptococcus mutans 3065 after 24 hrs by agar plate method. Format: functional. The following applies: Streptococcus mutans, 3065, 24 h. In outline: as §3
In assay [23] the test system is Staphylococcus aureus. The assay can be described thus: Ratio of MBC to MIC for Staphylococcus aureus KCTC 503. It counts as functional. In outline: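 The ratio divides MBC by MIC for the same strain. MIC comes from two-fold broth microdilution in Mueller-Hinton broth (about 10^5 CFU/mL, 37 °C, 24 h, absorbance at 630 nm). MBC comes from subculturing 5 µL from clear wells onto Mueller-Hinton agar for another 24 h at 37 °C, taken as the lowest concentration with no colonies.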

Converted amounts (≈) assume the structure as drawn.

Broadly, the MIC is the lowest concentration found to suppress growth. Lower therefore signals greater potency. What is called MBC is the smallest concentration meeting the test's criterion for killing.

With `Cc1cccc(-c2n[nH]c(=S)n2/N=C/c2ccc(/C=C3\SC(=S)NC3=O)cc2)c1`, the MIC was 32 µg/mL (≈ 73.1 µM) in [1]; > 64 µg/mL in assay [2]; 32 µg/mL (≈ 73.1 µM) in assay [3]; > 64 µg/mL in [4]; 32 µg/mL (≈ 73.1 µM) in assay [5]; > 128 µg/mL in assay [6]. In addition, the MIC in [7] is > 128 µg/mL; in [8] it was > 128 µg/mL; in [9], > 128 µg/mL; in assay [10], > 64 µg/mL; in assay [14], 64 µg/mL (≈ 146 µM); in assay [15], 32 µg/mL (≈ 73.1 µM). Moreover, the MIC in [16] and in assay [17] was 32 µg/mL (≈ 73.1 µM) each time. For the same compound, the MBC is > 256 µg/mL in [11]; > 256 µg/mL in assay [12]; 256 µg/mL (≈ 585 µM) in assay [13]; > 256 µg/mL in assay [18]; > 256 µg/mL in [19]; > 256 µg/mL in [20]. Moreover, in assay [21], the MBC was > 256 µg/mL.

As to `Cc1cccc(-c2n[nH]c(=S)n2/N=C/c2ccc(/C=C3\SC(=S)N([C@@H](Cc4ccccc4)C(=O)O)C3=O)cc2)c1`, the MIC was 32 µg/mL (≈ 54.6 µM) in assay [1]; > 64 µg/mL in assay [2]; 64 µg/mL (≈ 109 µM) in assay [3]; 64 µg/mL (≈ 109 µM) in assay [4]; > 128 µg/mL in assay [5]; > 128 µg/mL in assay [6]. For the same compound, the MIC in [7] is > 128 µg/mL; in assay [8], > 128 µg/mL; in assay [9] it was > 128 µg/mL; in assay [10], > 64 µg/mL; in [14], 16 µg/mL (≈ 27.3 µM); in [15], 16 µg/mL (≈ 27.3 µM). The MIC in assay [16] and in [17] was 16 µg/mL (≈ 27.3 µM) in each case. Also, the MBC in assay [11] was determined as 32 µg/mL (≈ 54.6 µM); in [12], 128 µg/mL (≈ 219 µM); in assay [22] it was 256 µg/mL (≈ 437 µM); in assay [18], 128 µg/mL (≈ 219 µM); in assay [19] it was 64 µg/mL (≈ 109 µM); in assay [20], 64 µg/mL (≈ 109 µM). Further, the MBC in assay [21] came out at 128 µg/mL (≈ 219 µM). The Ratio result in [23] is reported as “<=4”.

Consider `Cc1ccc(-c2n[nH]c(=S)n2/N=C/c2ccc(/C=C3\SC(=S)N([C@@H](Cc4ccccc4)C(=O)O)C3=O)cc2)cc1`, for which the MIC in assay [1] was 8 µg/mL (≈ 13.7 µM); in [2] it was > 64 µg/mL; in [3], 64 µg/mL (≈ 109 µM); in assay [4] it was 64 µg/mL (≈ 109 µM); in [5] it was > 128 µg/mL; in assay [6], > 128 µg/mL. In addition, the MIC in assay [7] is > 128 µg/mL; in [8] it was > 128 µg/mL; in [9] it was > 128 µg/mL; in [10], > 64 µg/mL; in [14], 8 µg/mL (≈ 13.7 µM); in assay [15] it was 16 µg/mL (≈ 27.3 µM). Moreover, the minimal inhibitory concentration (MIC) in assay [16] and in assay [17] was 16 µg/mL (≈ 27.3 µM) throughout. For the same compound, the MBC in assay [11] is 8 µg/mL (≈ 13.7 µM); in assay [12], 64 µg/mL (≈ 109 µM); in assay [22] it was > 256 µg/mL; in assay [18], 64 µg/mL (≈ 109 µM); in [19], 128 µg/mL (≈ 219 µM); in assay [20] it was 128 µg/mL (≈ 219 µM). For the same compound, in assay [21], the MBC is > 128 µg/mL. In addition, the Ratio entry in assay [23] is given as “<=4”.

With `O=C(O)[C@H](Cc1ccccc1)N1C(=O)/C(=C/c2ccc(/C=N/n3c(-c4ccc(F)cc4)n[nH]c3=S)cc2)SC1=S`, the MIC in assay [1] is 16 µg/mL (≈ 27.1 µM); in assay [2] it was > 64 µg/mL; in [3], 32 µg/mL (≈ 54.3 µM); in assay [4], 64 µg/mL (≈ 109 µM); in assay [5], > 128 µg/mL; in assay [6], > 128 µg/mL. In addition, the MIC was > 128 µg/mL in assay [7]; > 128 µg/mL in assay [8]; > 128 µg/mL in assay [9]; > 64 µg/mL in [10]; 16 µg/mL (≈ 27.1 µM) in [14]; 64 µg/mL (≈ 109 µM) in [15]. Moreover, the MIC in assay [16] and in assay [17] was 16 µg/mL (≈ 27.1 µM) each time. The MBC in assay [11] is 128 µg/mL (≈ 217 µM); in assay [12] it was 128 µg/mL (≈ 217 µM); in assay [22] it was 256 µg/mL (≈ 434 µM); in assay [18], 128 µg/mL (≈ 217 µM); in assay [19], > 256 µg/mL; in assay [20] it was 128 µg/mL (≈ 217 µM). The MBC in assay [21] was found to be 128 µg/mL (≈ 217 µM). In addition, in [23], the Ratio entry was “<=4”.
